Data published in ChEMBL document CHEMBL6083207, “Design, synthesis and biological evaluation of a novel PSMA-PI3K small molecule drug conjugate” (RSC Med Chem, 2024).

Legend:
LNCaP = assay: Antiproliferative activity against PSMA-positive human LNCaP cells incubated for 72 hrs by Cell Titer Glo assay; assay type: functional, cell-based
Summary of the method: (§1)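 Cells grown in RPMI 1640 with 10% FBS, seeded at 3 × 10^3 per well and left overnight, then exposed to a range of compound concentrations for 72 h. Viability read by CellTiter-Glo luminescence after 2 min shaking and 10 min at room temperature. IC50 calculated from the curves; mean of n = 3.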

CWR22R [1] = assay: Antiproliferative activity against PSMA-positive human 22Rv1 cells incubated for 72 hrs by Cell Titer Glo assay; assay type: functional, cell-based; conditions: 22Rv1, 72 h; summary of the method: as §1
CWR22R [2] = assay: Induction of cell cycle arrest in human 22Rv1 cells assessed as accumulation at G0/G1 phase incubated for 24 hrs by flow cytometry; assay type: functional, cell-based; conditions: dose <= 10.0 µM
Summary of the method: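 1 × 10^5 22Rv1 cells treated at several concentrations for 24 h, then fixed in ice-cold 70% ethanol. Stained with PI/RNase and analysed by flow cytometry with 488 nm excitation to give the percentage of cells in each cycle phase.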

CWR22R [3] = assay: Antitumor activity against human 22Rv1 cells xenografted in Balb/c athymic nude mouse at 20 mg/kg, ip qd measured for 22 days relative to control; assay type: functional; conditions: 22Rv1, 528 h, time 22 day, read-out: TGI
Summary of the method: (§2)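 Male Balb/c athymic nude mice, 8–10 weeks old. Tumour cells taken from 22Rv1 donor tumours (grown to 1000 mm3) and implanted at 2 × 10^6 per mouse, subcutaneously in the right flank. Randomized at about 100 mm3. Compound given ip once daily in saline with 1% PEG400; vehicle group received the same. Tumour volume (1/2 × L × W2) and body weight measured twice weekly.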

[4] = Toxicity in Balb/c athymic nude mouse xenografted with human 22Rv1 cells assessed as body weight change at 10 to 20 mg/kg, ip qd measured for 22 days; assay type: organism-based; conditions: in vivo, 528 h, dose 10-20 mg/kg, time 22 day; summary of the method: as §2
[5] = Selectivity ratio of IC50 for PSMA-negative human PC-3 cells to IC50 for PSMA-positive human LNCaP cells; assay type: functional
Summary of the method: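 Ratio of PC3 IC50 to LNCaP IC50, both from 72 h CellTiter-Glo viability assays.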

CWR22R [6] = assay: Antitumor activity against human 22Rv1 cells xenografted in Balb/c athymic nude mouse administered intraperitoneally once daily measured for 22 days; conditions: dose 10-20 mg/kg, route ip, time 22.0 day; summary of the method: as §2
22Rv1 [7] = assay: Inhibition of PI3K in human 22Rv1 cells assessed as reduction in phosphorylation of S6RP incubated for 3 hrs by Western blot analysis; assay type: cell-based; conditions: dose <= 10.0 µM
Summary of the method: (§3)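 22Rv1 cells treated at the stated concentrations for 3 h and lysed in RIPA buffer with protease and phosphatase inhibitors. 25 μg protein separated by SDS-PAGE and blotted to PVDF. Probed overnight at 4 °C for phospho- and total mTOR, AKT (Ser473) and S6RP, with β-actin as loading control. Detected by ECL chemiluminescence.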

PC-3 = assay: Antiproliferative activity against PSMA-negative human PC-3 cells incubated for 72 hrs by Cell Titer Glo assay; assay type: functional, cell-based; conditions: PC-3, 72 h; summary of the method: as §1
[8] = biological target: Phosphatidylinositol 4,5-bisphosphate 3-kinase catalytic subunit alpha isoform (Homo sapiens, UniProt P42336); assay: Inhibition of PI3Kalpha (unknown origin)
Phosphatidylinositol 4,5-bisphosphate 3-kinase catalytic subunit alpha isoform, sequence (P42336 whole entry, canonical isoform): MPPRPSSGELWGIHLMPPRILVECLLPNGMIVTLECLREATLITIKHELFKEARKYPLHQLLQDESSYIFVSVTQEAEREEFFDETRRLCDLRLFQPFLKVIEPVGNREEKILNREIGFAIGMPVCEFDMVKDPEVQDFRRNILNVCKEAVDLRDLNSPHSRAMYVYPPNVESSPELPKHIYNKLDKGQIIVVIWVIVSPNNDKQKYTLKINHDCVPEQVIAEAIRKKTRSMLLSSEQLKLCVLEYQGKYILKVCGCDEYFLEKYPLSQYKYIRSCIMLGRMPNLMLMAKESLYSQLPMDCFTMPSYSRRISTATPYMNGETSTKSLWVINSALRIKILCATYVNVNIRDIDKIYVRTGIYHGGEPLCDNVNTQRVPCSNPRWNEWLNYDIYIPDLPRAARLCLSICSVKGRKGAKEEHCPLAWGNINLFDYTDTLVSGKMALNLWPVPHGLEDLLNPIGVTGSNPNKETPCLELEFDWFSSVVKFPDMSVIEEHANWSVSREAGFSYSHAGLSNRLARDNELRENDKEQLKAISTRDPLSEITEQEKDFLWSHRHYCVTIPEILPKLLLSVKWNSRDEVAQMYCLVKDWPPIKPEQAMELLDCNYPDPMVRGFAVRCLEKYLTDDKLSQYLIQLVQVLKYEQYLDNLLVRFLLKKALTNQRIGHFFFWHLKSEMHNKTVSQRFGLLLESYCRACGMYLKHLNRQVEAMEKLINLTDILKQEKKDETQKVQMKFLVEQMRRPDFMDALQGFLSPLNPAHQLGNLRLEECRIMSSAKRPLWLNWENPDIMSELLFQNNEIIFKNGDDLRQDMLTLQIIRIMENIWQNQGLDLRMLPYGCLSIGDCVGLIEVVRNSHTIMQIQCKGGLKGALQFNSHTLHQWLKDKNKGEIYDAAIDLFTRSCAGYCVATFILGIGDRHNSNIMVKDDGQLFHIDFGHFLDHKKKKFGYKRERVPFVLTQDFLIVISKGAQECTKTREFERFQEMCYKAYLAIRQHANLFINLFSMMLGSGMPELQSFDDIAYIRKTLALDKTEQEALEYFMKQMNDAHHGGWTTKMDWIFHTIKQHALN

[9] = Selectivity ratio of IC50 for PSMA-negative human PC3 cells to IC50 for PSMA-positive human 22Rv1 cells
[10] = Toxicity in Balb/c athymic nude mouse xenografted with human 22Rv1 cells assessed as drug tolerance at 10 to 20 mg/kg, ip qd measured for 22 days; assay type: organism-based; conditions: in vivo, 528 h, dose 10-20 mg/kg, time 22 day; summary of the method: as §2
22Rv1 [11] = assay: Inhibition of PI3K in human 22Rv1 cells assessed as reduction in phosphorylation of AKT at S473 incubated for 3 hrs by Western blot analysis; assay type: cell-based; conditions: dose <= 10.0 µM; summary of the method: as §3
22Rv1 [12] = assay: Inhibition of PI3K in human 22Rv1 cells assessed as reduction in phosphorylation of mTOR incubated for 3 hrs by Western blot analysis; assay type: cell-based; conditions: dose <= 10.0 µM; summary of the method: as §3

Row | SMILES | IC50 (LNCaP) | IC50 (CWR22R [1]) | Activity (CWR22R [2]) | inhibition in vivo at 20 mg/kg (CWR22R [3]) | Activity [4] | Ratio IC50 [5] | Activity (CWR22R [6]) | inhibition (22Rv1 [7]) | IC50 (PC-3) | IC50 [8] | Ratio IC50 [9] | Activity [10] | inhibition (22Rv1 [11]) | inhibition (22Rv1 [12])
1 | NCCCC[C@H](NC(=O)N[C@@H](CCC(=O)O)C(=O)O)C(=O)O | > 100 µM | – | – | – | – | – | – | – | – | – | – | – | – | –
2 | COc1ncc(-c2cc(OCCCC(=O)NC[C@H]3CC[C@@H](C(=O)N[C@@H](Cc4ccc5ccccc5c4)C(=O)NCCCC[C@H](NC(=O)N[C@@H](CCC(=O)O)C(=O)O)C(=O)O)CC3)c3ncnc(C)c3c2)cc1NS(=O)(=O)c1ccc(F)cc1F | 1.08 µM | 9.68 µM | Dose-dependent-effect | 53% | Non-toxic | 54 | Dose-dependent-effect | Dose-dependent-effect | 57.8 µM | 0.0004 µM | 6 | Non-toxic | Dose-dependent-effect | Dose-dependent-effect
